# Bioassay records deposited in PubChem by Johns Hopkins Ion Channel Center.
# Only some compounds are listed: those with a hit (about 3.5% of all), similar ones and a draw of the others.
# MrgX1 agonist – activates human MrgX1 receptor signaling; MrgX1-HEK293 cells, Fluo-4 calcium fluorescence, agonist mode; stronger effect = higher value; B-score at 10 µM; actives 0.44% (n = 310,000);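 active = calcium response B-score plate-corrected fluorescence ratio at least 3 library SD, with starting fluorescence B-score inside 5 SD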
#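 Test system: Stable human MrgX1 HEK293 cell line | Schedule: Overnight plating before 1 h dye loading | Read-out basis: Baseline-normalised fluorescence change ratio, B-scored | Detection: Kinetic calcium dye fluorescence, Fluo-4 NW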
# MrgX1 antag – human MrgX1 receptor antagonism, primary screen | Q96LB2 | B-score at 10 µM | actives 1.3% (n = 310,000) | MRGX1-HEK293 calcium flux, Fluo-4, BAM8-22 antagonism; stronger effect = lower value;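 active = calcium-response B-score plate-corrected more than 3 library SD below zero, starting fluorescence within 5 deviations, no agonist response on first addition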;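 also: peak minus trough fluorescence over baseline after final BAM8-22 challenge near maximal dose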
# RGS4 inh – human RGS4 inhibition. B-score at 10 µM. P49798. HEK293 M3R/RGS4 inducible, Fluo-4 calcium flux; stronger effect = higher value; triggered by carbachol at its EC20. actives 0.45% (n = 310,000);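 active = B-score, a plate-corrected calcium signal, over three deviations above library mean, with baseline fluorescence within five deviations of library mean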;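 also: RGS4 expression induced by doxycycline in cells with stable M3 receptor; B-score is computed from the integrated fluorescence ratio over baseline after carbachol; higher B-score means a larger calcium signal and so more RGS4 inhibition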
# Target sequence (P49798 whole entry, looked up): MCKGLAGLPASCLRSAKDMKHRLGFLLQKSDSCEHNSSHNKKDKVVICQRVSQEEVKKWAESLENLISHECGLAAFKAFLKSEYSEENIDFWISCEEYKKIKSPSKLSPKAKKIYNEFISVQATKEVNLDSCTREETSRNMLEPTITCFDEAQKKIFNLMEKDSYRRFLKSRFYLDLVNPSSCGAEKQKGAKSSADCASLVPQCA
# RGS4 pot – potentiators or activators of RGS4; HEK293 M3R/inducible RGS4, carbachol calcium flux Fluo4; stronger effect = lower value; B-score at 10 µM; actives 0.92% (n = 310,000); AID 463111;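 active = B-score of the integrated calcium signal more than 4 SD below the library mean, with starting fluorescence not abnormally high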;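 also: negative B-score means reduced calcium response which marks RGS4 activation or potentiation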
#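 System – HEK293 FlpIn-TREx cells, stable M3R, doxycycline-inducible RGS4 · Reagent – ECmax carbachol challenge · Times – compound preincubation 20 min at room temperature before agonist · Technique – Fluo4 fluorescence kinetic imaging of calcium · Measure – B score of integrated Fluo4 ratio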
# MrgX1 PAM – allosterically activates human MrgX1 receptor signaling; actives 0.63% (n = 310,000); Q96LB2; B-score at 10 µM; AID 588675; MrgX1-HEK293, Fluo-4 calcium flux, FDSS; stronger effect = higher value;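 active = plate-corrected calcium response at least 3 library SD above typical, normal starting fluorescence, not activating the receptor alone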;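 also: compound read alongside a low EC10 to EC30 dose of BAM8-22 agonist; peak minus trough fluorescence over baseline measured at the second addition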
# Numbers stand for hits; 0 = inactive; - = not tested or not shown.
SMILES,MrgX1 agonist,MrgX1 antag,RGS4 inh,RGS4 pot,MrgX1 PAM
CC(=O)c1ccccc1NC(=O)CSc1nnc(Cc2csc(C)n2)o1,0,0,0,0,0
CCC(C(=O)O/N=C(\N)c1cccc(C)c1)c1ccccc1 (stereo not drawn),0,0,0,-9.49,0
Fc1ccc2c(c1)Sc1ccc(Cl)cc1CC2N1CCN(CCC2OCCO2)CC1 (stereo not drawn),0,0,0,-7.3,0
Cc1nc2nc(-c3ccco3)[nH]n2c(=O)c1Cc1ccccc1,0,0,0,0,0
Cc1sc2ncnc(NCC(O)c3ccc([N+](=O)[O-])cc3)c2c1C (stereo not drawn),0,-5,0,0,0
COc1ccc(C(=O)OCc2csc(C)n2)c(O)c1,0,0,0,0,0
COc1cc(C#N)c(N=C(SCC#N)N2CCOCC2)cc1OC,0,0,0,0,0
CCc1nc(Nc2ccccc2F)c2oc3ccccc3c2n1,0,0,0,0,8.4
CSCCNC(=O)c1ccc2nc(C3CCCCC3)oc2c1,0,0,0,0,0
COc1ccccc1NC(=S)NNC(=O)c1ccncc1,28,0,0,0,0
CC1=CC2=NC(=O)/C(=C/c3coc4ccc(Cl)cc4c3=O)C(=N)N2O1,0,0,0,-7.1,0
Cc1cc(Br)c2c(c1)C1(OCCO1)C(=O)N2,0,0,0,0,0
CCN(CC)S(=O)(=O)c1cc(C)c(C)cc1Br,0,0,0,0,0
COC(=O)/C=C1/S/C(=N/NC(=O)c2ccccc2C)NC1=O,0,-8.23,0,0,0
CCCn1c(-c2ccc(F)cc2)n[nH]c1=S,0,0,0,0,0
O=C(/C=C/c1ccc(Cl)cc1)NC1CC2CCC1C2 (stereo not drawn),0,0,0,0,7.2
Cc1ccc(C2CC(=O)NC(SCc3ccccc3)=C2C#N)o1 (stereo not drawn),30,0,0,0,0
NC(=O)NC(=O)C(Nc1ccc(N2CCCCC2)cc1)c1ccccc1 (stereo not drawn),0,0,0,-9.05,0
CCOC(=O)C1CCN(C(=O)c2cc3cc(F)ccc3[nH]2)CC1,0,0,0,0,0
CCN(C(=O)CSC1=Nc2ccccc2C2CC=NN12)C1CCS(=O)(=O)C1 (stereo not drawn),0,0,0,0,0
O=C(NCCC1CCCCN1S(=O)(=O)c1ccc(F)cc1)C(=O)NCCN1CCOCC1 (stereo not drawn),0,0,0,0,0
O=C(O)c1cc(-c2ccc(/C=c3\sc4nc5ccc(Br)cc5n4c3=O)o2)ccc1Cl,42,0,0,0,0
CCN1CCN(CCNC(=O)c2ccc(/C=C3/Sc4ccccc4N(Cc4cccc(Cl)c4)C3=O)cc2)CC1,0,0,0,-9.9,0
O=C(NC(=S)N1CCN(c2ccccn2)CC1)c1ccco1,0,0,0,0,0
O=C(Oc1cccc([N+](=O)[O-])c1)C1CCN(C(=O)c2ccc(F)cc2)CC1,0,0,0,0,0
SMILES,MrgX1 agonist,MrgX1 antag,RGS4 inh,RGS4 pot,MrgX1 PAM
COc1ccccc1OCCNC(=O)c1ccc(C)c(S(=O)(=O)N2CCOCC2)c1,0,0,0,0,0
CN1CCN(S(=O)(=O)c2cccc(C(=O)Nc3cc(Cl)ccc3N3CCOCC3)c2)CC1,0,0,0,0,0
Cc1ccccc1/C=C/c1nc2ccccc2c(=O)n1CCc1ccccc1,0,0,0,0,0
O=C(Nc1cccc(Cl)c1)Nc1cccc(Cl)c1,0,0,0,0,0
CCOc1ccc(NC(=O)Nc2cc(C(=O)O)ccc2N2CC3CC(C2)c2cccc(=O)n2C3)cc1 (stereo not drawn),0,0,0,0,0
COc1ccc(Nc2nnc(SCc3cc([N+](=O)[O-])cc4c3OCOC4)s2)cc1,0,-4.6,0,0,0
COc1ccc(O)c(/C=N/Nc2nc(Nc3ccccc3)nc(-n3nc(C)cc3C)n2)c1,0,0,0,-8.5,0
COc1ccc(OC)c(Nc2nc(N)nc(CSc3nnc(N)s3)n2)c1,0,0,0,0,0
O=[N+]([O-])c1ccc(/C=C/C2=NN(c3ccccc3)C(c3ccco3)C2)cc1 (stereo not drawn),0,0,-,-,9.68
Cc1cccc(N2C(=O)N3[C@H](c4ccc(Br)cc4)[C@@H]4C(=O)N(C(C)(C)C)C(=O)[C@@H]4[C@]3(C)C2=O)c1,0,0,0,0,0
O=C(Nc1nnc(SCc2ccccc2)s1)c1cccc([N+](=O)[O-])c1,0,0,0,0,0
Cc1nn(-c2ccc(Cl)cc2)c(=O)c2ccccc12,0,0,0,0,0
CCCc1cc(C(=O)Nc2ccc(C(=O)c3ccc(C)cc3)cc2)n(C)n1,0,0,0,-7.4,0
C=CCC1(CC=C)CCCN1C(=O)CC1C(=O)NCCN1Cc1cccc(OC)c1OC (stereo not drawn),0,0,0,0,0
